From ChEMBL document CHEMBL3600351, “Exploiting translational stalling peptides in an effort to extend azithromycin interaction within the prokaryotic ribosome nascent peptide exit tunnel” (Bioorg Med Chem, 2015)
Values after ≈ are worked out from the molar mass of the structure shown. Active and inactive are the calls of the source. No cut-off for these calls is given here.

Experiments:
Staphylococcus aureus [1] = test: Antibacterial activity against Staphylococcus aureus ATCC 29213 assessed as inhibition of bacterial growth after 18 hrs in presence of 50% bovine serum by liquid microdilution method; type: functional; conditions: ATCC 29213, 18 h
In short: (§1)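 S. aureus ATCC 29213 overnight culture (37 °C) diluted 1:1000 in 50% bovine serum/broth and run by liquid microdilution. Growth was taken from OD600 change over 18 h at 37 °C to give MIC50, in triplicate against a vehicle control. The enhancement ratio is MIC50 without serum divided by MIC50 with serum.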

Escherichia coli = test: Antibacterial activity against Escherichia coli ATCC 27856 assessed as inhibition of bacterial growth after 18 hrs by liquid microdilution method; type: functional
In short: (§2)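 Liquid microdilution. Overnight 37 °C cultures, E. coli ATCC 27856 in LB and S. aureus ATCC 29213 in TSB, diluted 1:1000 in the same medium and exposed to compound. Growth was taken from OD600 before and after 18 h at 37 °C. MIC50 is the read-out. Triplicate, normalized to an internal vehicle control.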

[2] = Inhibition of ribosome nascent peptide exit tunnel in Escherichia coli S30 extract assessed as inhibition of prokaryotic translation in presence of amino acids incubated for 20 mins by luciferase reporter gene assay
In short: (§3)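 E. coli S30 cell-free extract with all amino acids, preincubated with compound for 20 min at room temperature. Luciferase control template added, translation run 60 min at 37 °C, then stopped by 5 min on ice. Luminescence was read after luciferin addition. IC50 from nonlinear fit, triplicate, normalized to vehicle control.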

Staphylococcus aureus [3] = test: Antibacterial activity against Staphylococcus aureus ATCC 29213 assessed as inhibition of bacterial growth after 18 hrs by liquid microdilution method; type: functional; conditions: ATCC 29213, 18 h; in short: as §2
Staphylococcus aureus [4] = test: Ratio of MIC50 for Staphylococcus aureus ATCC 29213 in absence of 50% bovine serum to MIC50 for Staphylococcus aureus ATCC29213 in presence of 50% bovine serum; type: functional; in short: as §1
[5] = Binding affinity to ribosome nascent peptide exit tunnel in rabbit reticulocyte extract assessed as inhibition of eukaryotic translation in presence of amino acids incubated for 20 mins by luciferase reporter gene assay; parameters: species or system Oryctolagus cuniculus
In short: as §3, with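 “Nuclease-treated rabbit reticulocyte lysate” for “E. coli S30 cell-free extract”, “90” for “60”, “30” for “37”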

Staphylococcus aureus [6] = test: Antibacterial activity against Erm+ methicillin-resistant Staphylococcus aureus ATCC 33591 assessed as inhibition of bacterial growth after 18 hrs by liquid microdilution method; type: functional
In short: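 MRSA grown overnight at 37 °C in Nutrient broth, diluted 1:1000 in the same medium, then plated with the compounds. Growth was judged by comparing OD600 before and after 18 h at 37 °C. MIC50 was taken by liquid microdilution. Vancomycin was the positive control. Each compound was run in triplicate and standardized against an internal vehicle control.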

`CC[C@H]1OC(=O)[C@H](C)[C@@H](O[C@H]2C[C@@](C)(OC)[C@@H](O)[C@H](C)O2)[C@H](C)[C@@H](O[C@@H]2O[C@H](C)C[C@H](N(C)C)[C@H]2O)[C@](C)(O)C[C@@H](C)CN(CCCCc2cn(CCc3c[nH]c4ccc(F)cc34)nn2)[C@H](C)[C@@H](O)[C@]1(C)O` gave an MIC50 (Staphylococcus aureus [1]) of 0.16 µg/mL, an MIC50 (Escherichia coli; ATCC 27856, 18 h) of 32 µg/mL (≈ 31.4 µM) and an IC50 [2] of 2600 nM. It also gave an MIC50 (Staphylococcus aureus [3]) of 0.78 µg/mL (≈ 0.765 µM), a Ratio (Staphylococcus aureus [4]) of 5 and an IC50 [5] greater than 250 µM. For the same compound, the MIC50 (Staphylococcus aureus [6]) was “inactive”.

With `CC[C@H]1OC(=O)[C@H](C)[C@@H](O[C@H]2C[C@@](C)(OC)[C@@H](O)[C@H](C)O2)[C@H](C)[C@@H](O[C@@H]2O[C@H](C)C[C@H](N(C)C)[C@H]2O)[C@](C)(O)C[C@@H](C)CN(CCCCc2cn(CCn3ccc4cc([N+](=O)[O-])ccc43)nn2)[C@H](C)[C@@H](O)[C@]1(C)O` the MIC50 (Staphylococcus aureus [1]) was 0.63 µg/mL, the MIC50 (Escherichia coli; ATCC 27856, 18 h) was 16 µg/mL (≈ 15.3 µM) and the IC50 [2] was 811 nM. The MIC50 (Staphylococcus aureus [3]) was 1.56 µg/mL (≈ 1.49 µM), the Ratio (Staphylococcus aureus [4]) was 2.5 and the IC50 [5] was greater than 250 µM. For the same compound, the MIC50 (Staphylococcus aureus [6]) was “inactive”.

In the case of `CC[C@H]1OC(=O)[C@H](C)[C@@H](O[C@H]2C[C@@](C)(OC)[C@@H](O)[C@H](C)O2)[C@H](C)[C@@H](O[C@@H]2O[C@H](C)C[C@H](N(C)C)[C@H]2O)[C@](C)(O)C[C@@H](C)CN(Cc2ccc(-c3cn(CCn4ccc5cc(Cl)ccc54)nn3)cc2)[C@H](C)[C@@H](O)[C@]1(C)O`, the MIC50 (Staphylococcus aureus [1]) is reported as 1.56 µg/mL, the MIC50 (Escherichia coli) is reported as “inactive” and the IC50 [2] is reported as 1250 nM. The MIC50 (Staphylococcus aureus [3]) was 3.13 µg/mL (≈ 2.93 µM), the Ratio (Staphylococcus aureus [4]) was 2 and the IC50 [5] was greater than 250 µM. For the same compound, the MIC50 (Staphylococcus aureus [6]) was “inactive”.

`CC[C@H]1OC(=O)[C@H](C)[C@@H](O[C@H]2C[C@@](C)(OC)[C@@H](O)[C@H](C)O2)[C@H](C)[C@@H](O[C@@H]2O[C@H](C)C[C@H](N(C)C)[C@H]2O)[C@](C)(O)C[C@@H](C)CN(C)[C@H](C)[C@@H](O)[C@]1(C)O` [AZITHROMYCIN] showed an MIC50 (Staphylococcus aureus [1]) of 0.13 µg/mL, an MIC50 (Escherichia coli; ATCC 27856, 18 h) of 4 µg/mL (≈ 5.34 µM) and an IC50 [2] of 292 nM. It also gave an MIC50 (Staphylococcus aureus [3]) of 0.78 µg/mL (≈ 1.04 µM), a Ratio (Staphylococcus aureus [4]) of 6 and an IC50 [5] greater than 250 µM. For the same compound, the MIC50 (Staphylococcus aureus [6]) was “inactive”.

`CC[C@H]1OC(=O)[C@H](C)[C@@H](O[C@H]2C[C@@](C)(OC)[C@@H](O)[C@H](C)O2)[C@H](C)[C@@H](O[C@@H]2O[C@H](C)C[C@H](N(C)C)[C@H]2O)[C@](C)(O)C[C@@H](C)CN(CCCCc2cn(CCn3ccc4cc(F)ccc43)nn2)[C@H](C)[C@@H](O)[C@]1(C)O` gave an MIC50 (Staphylococcus aureus [1]) of 0.31 µg/mL, an MIC50 (Escherichia coli; ATCC 27856, 18 h) of 16 µg/mL (≈ 15.7 µM) and an IC50 [2] of 646 nM. For the same compound, the MIC50 (Staphylococcus aureus [3]) was 1.56 µg/mL (≈ 1.53 µM), the Ratio (Staphylococcus aureus [4]) was 5 and the IC50 [5] was greater than 250 µM. For the same compound, the MIC50 (Staphylococcus aureus [6]) was “inactive”.

With `CN[C@H](CC(C)C)C(=O)N[C@H]1C(=O)N[C@@H](CC(N)=O)C(=O)N[C@H]2C(=O)N[C@H]3C(=O)N[C@H](C(=O)N[C@H](C(=O)O)c4cc(O)cc(O)c4-c4cc3ccc4O)[C@H](O)c3ccc(c(Cl)c3)Oc3cc2cc(c3O[C@@H]2O[C@H](CO)[C@@H](O)[C@H](O)[C@H]2O[C@H]2C[C@](C)(N)[C@H](O)[C@H](C)O2)Oc2ccc(cc2Cl)[C@H]1O` [VANCOMYCIN] the MIC50 (Staphylococcus aureus [1]) was 1.56 µg/mL, the MIC50 (Staphylococcus aureus [3]) was 1.56 µg/mL (≈ 1.08 µM) and the Ratio (Staphylococcus aureus [4]) was 1. It also gave an MIC50 (Staphylococcus aureus [6]; ATCC 33591, 18 h) of 4 µg/mL (≈ 2.76 µM).

In the case of `CC[C@H]1OC(=O)[C@H](C)[C@@H](O[C@H]2C[C@@](C)(OC)[C@@H](O)[C@H](C)O2)[C@H](C)[C@@H](O[C@@H]2O[C@H](C)C[C@H](N(C)C)[C@H]2O)[C@](C)(O)C[C@@H](C)CN(CCCCc2cn(CC)nn2)[C@H](C)[C@@H](O)[C@]1(C)O`, the MIC50 (Staphylococcus aureus [1]) is reported as 0.31 µg/mL, the MIC50 (Escherichia coli; ATCC 27856, 18 h) is reported as 32 µg/mL (≈ 36.1 µM) and the IC50 [2] is reported as 1220 nM. The MIC50 (Staphylococcus aureus [3]) was 3.13 µg/mL (≈ 3.53 µM), the Ratio (Staphylococcus aureus [4]) was 10 and the IC50 [5] was greater than 250 µM. The MIC50 (Staphylococcus aureus [6]) was “inactive”.

With `CC[C@H]1OC(=O)[C@H](C)[C@@H](O[C@H]2C[C@@](C)(OC)[C@@H](O)[C@H](C)O2)[C@H](C)[C@@H](O[C@@H]2O[C@H](C)C[C@H](N(C)C)[C@H]2O)[C@](C)(O)C[C@@H](C)CN(Cc2ccc(-c3cn(CCc4c[nH]c5ccc(F)cc45)nn3)cc2)[C@H](C)[C@@H](O)[C@]1(C)O` the MIC50 (Staphylococcus aureus [1]) was 1.56 µg/mL, the MIC50 (Escherichia coli) was “inactive” and the IC50 [2] was 2030 nM. For the same compound, the MIC50 (Staphylococcus aureus [3]) was 3.13 µg/mL (≈ 2.97 µM), the Ratio (Staphylococcus aureus [4]) was 2 and the IC50 [5] was greater than 250 µM. For the same compound, the MIC50 (Staphylococcus aureus [6]) was “inactive”.
